Consider 23 compounds from ChEMBL document CHEMBL1765045, “Fine-tuning the selectivity of aldosterone synthase inhibitors: structure-activity and structure-selectivity insights from studies of heteroaryl substituted 1,2,5,6-tetrahydropyrrolo[3,2,1-ij]quinolin-4-one derivatives” (J Med Chem, 2011).

The target of data set [1] is T1, Cytochrome P450 11B2, mitochondrial (Homo sapiens, UniProt P19099).
T1 sequence (P19099 whole entry): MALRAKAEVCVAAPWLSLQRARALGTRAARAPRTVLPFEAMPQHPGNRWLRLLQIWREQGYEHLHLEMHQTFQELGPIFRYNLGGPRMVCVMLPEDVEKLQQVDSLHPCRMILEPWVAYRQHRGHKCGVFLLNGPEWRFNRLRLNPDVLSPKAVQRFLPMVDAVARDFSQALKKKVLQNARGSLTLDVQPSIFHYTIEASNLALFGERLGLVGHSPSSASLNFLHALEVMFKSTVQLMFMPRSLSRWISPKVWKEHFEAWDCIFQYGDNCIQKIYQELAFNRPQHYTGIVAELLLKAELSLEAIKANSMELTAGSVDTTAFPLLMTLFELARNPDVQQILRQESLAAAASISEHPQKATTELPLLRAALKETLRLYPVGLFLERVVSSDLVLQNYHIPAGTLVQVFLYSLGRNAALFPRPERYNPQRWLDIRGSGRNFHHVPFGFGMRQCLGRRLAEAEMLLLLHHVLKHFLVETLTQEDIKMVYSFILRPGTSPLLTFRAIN
Nature of the data set: Inhibition of human CYP11B2 expressed in hamster V79 MZh cells assessed as conversion of [4-14C]-11-deoxycorticosterone substrate at 500 nM by HPTLC assay. The following applies: V79MZh. Format: cell-based. The method in brief:
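V79 MZh cells expressing human CYP11B2 given [4-14C]-11-deoxycorticosterone, 100 nM, with inhibitor at a single 500 nM concentration. Ethyl acetate extraction, then HPTLC/phosphoimager readout of conversion. Percent inhibition is the mean of at least three experiments.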

The target of data set [2] is T1, Cytochrome P450 11B2, mitochondrial. Nature of the data set: Inhibition of human CYP11B2 expressed in hamster V79 MZh cells assessed as conversion of [4-14C]-11-deoxycorticosterone substrate by HPTLC assay. Format: cell-based. The method in brief: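 Hamster V79 MZh fibroblasts expressing human CYP11B2 incubated with [4-14C]-11-deoxycorticosterone (100 nM) and inhibitor at ≥3 concentrations; reaction stopped with ethyl acetate, steroids extracted after shaking and centrifugation (10000g, 2 min). Substrate conversion read by HPTLC with phosphoimaging.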

The target in data set [3] is T2, Cytochrome P450 11B1, mitochondrial (Homo sapiens, UniProt P15538).
T2 sequence (P15538 whole entry): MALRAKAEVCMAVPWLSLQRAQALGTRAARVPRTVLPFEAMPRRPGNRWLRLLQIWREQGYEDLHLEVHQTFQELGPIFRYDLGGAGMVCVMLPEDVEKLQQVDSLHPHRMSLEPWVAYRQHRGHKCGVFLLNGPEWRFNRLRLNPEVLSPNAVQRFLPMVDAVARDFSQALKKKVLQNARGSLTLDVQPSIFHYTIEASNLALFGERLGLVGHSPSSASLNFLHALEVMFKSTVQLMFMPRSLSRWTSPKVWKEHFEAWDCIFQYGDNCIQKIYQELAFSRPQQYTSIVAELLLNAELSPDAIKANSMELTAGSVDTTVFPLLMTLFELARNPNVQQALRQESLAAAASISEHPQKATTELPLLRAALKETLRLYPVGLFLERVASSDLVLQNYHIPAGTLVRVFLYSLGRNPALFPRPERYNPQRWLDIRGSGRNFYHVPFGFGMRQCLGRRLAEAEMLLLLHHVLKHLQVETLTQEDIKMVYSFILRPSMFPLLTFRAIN
The experiment in a line: Inhibition of human CYP11B1 expressed in hamster V79 MZh cells assessed as conversion of [4-14C]-11-deoxycorticosterone substrate by HPTLC assay. Format: cell-based. The method in brief: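 V79 MZh hamster fibroblasts stably expressing human CYP11B1 or CYP11B2 incubated with [4-14C]-11-deoxycorticosterone, 100 nM, plus inhibitor at ≥3 concentrations. Reaction stopped with ethyl acetate, steroids extracted into the organic phase, and substrate conversion quantified by HPTLC with phosphoimaging. IC50 is the mean of at least three experiments.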

In data set [4] the target is T3, CYP17 (Homo sapiens, UniProt P05093).
T3 sequence (P05093 whole entry): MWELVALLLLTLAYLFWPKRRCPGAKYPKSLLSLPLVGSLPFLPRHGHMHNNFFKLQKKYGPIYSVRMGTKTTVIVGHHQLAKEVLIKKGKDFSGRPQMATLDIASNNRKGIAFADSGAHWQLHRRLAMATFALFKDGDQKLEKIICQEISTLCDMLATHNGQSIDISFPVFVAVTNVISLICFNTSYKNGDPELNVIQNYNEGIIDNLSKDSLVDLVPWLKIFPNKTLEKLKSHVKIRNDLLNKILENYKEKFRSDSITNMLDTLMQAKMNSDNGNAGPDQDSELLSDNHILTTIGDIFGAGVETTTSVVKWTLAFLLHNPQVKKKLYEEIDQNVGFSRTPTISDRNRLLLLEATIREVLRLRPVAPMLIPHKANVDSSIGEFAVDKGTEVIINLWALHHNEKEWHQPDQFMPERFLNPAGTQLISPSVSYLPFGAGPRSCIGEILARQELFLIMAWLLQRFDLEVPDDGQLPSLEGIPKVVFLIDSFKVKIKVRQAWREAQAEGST
Nature of the data set: Inhibition of human CYP17 expressed in Escherichia coli using progesterone substrate at 2 uM. The following applies: recombinant human CYP17 expressed in Escherichia coli, probe progesterone. The method in brief: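 50000g sediment of E. coli homogenate recombinantly expressing human CYP17. Progesterone substrate at 25 μM, inhibitor tested at 2 μM.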

The species entered for data set [5] is Homo sapiens. Nature of the data set: Selectivity ratio of IC50 for human CYP11B1 to IC50 for human CYP11B2. The method in brief:
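Ratio of IC50 values from V79 MZh cell assays for human CYP11B1 and CYP11B2, IC50 CYP11B1/IC50 CYP11B2. Both assays used [4-14C]-11-deoxycorticosterone, 100 nM, inhibitor at ≥3 concentrations and HPTLC/phosphoimager readout of conversion.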

As a reminder, the inhibition is the relative decrease from the control value, in per cent. One may read the IC50 as the concentration at which inhibition is half-maximal.

`O=C1CCc2cc(-n3ccnc3)cc3c2N1CC3`: the inhibition at 0.5 µM in data set [1] worked out at 87%. For the same compound, the IC50 came to 89 nM in data set [2] and 2080 nM in data set [3].
For the compound `O=C1CCc2cc(-c3ccncc3)cc3c2N1CC3`, the inhibition at 0.5 µM in data set [1] is 7%.
As for `O=C1CCc2cc(-c3cncc4ccccc34)cc3c2N1CC3`, in data set [1], the inhibition at 0.5 µM was 98%. The inhibition at 2 µM in data set [4] was found to be 6%. For the same compound, the IC50 in data set [2] worked out at 0.2 nM; in data set [3] it was 13 nM.
Take `CCOc1cncc(-c2cc3c4c(c2)CCN4C(=O)CC3)c1`: in data set [5], the Ratio IC50 came to 158. Besides, in data set [1], the inhibition at 0.5 µM worked out at 92%. The figures for the 50% inhibitory concentration (IC50) in data set [2] and in data set [3] were 1 nM and 158 nM, respectively.
For the compound `S=C1CCc2cc(-c3cccnc3)cc3c2N1CC3`, the inhibition at 0.5 µM in data set [1] was found to be 96%. Further, in data set [4], the inhibition at 2 µM was found to be 11%. For the same compound, the IC50 in data set [2] came out at 1.2 nM; in data set [3], 333 nM.
As to `O=C1CCc2cc(-c3cncc(-c4ccccc4F)c3)cc3c2N1CC3`, the Ratio IC50 in data set [5] was 61. In addition, the inhibition at 0.5 µM in data set [1] came to 92%. The half-maximal inhibitory concentration (IC50) in data set [2] was 0.7 nM; in data set [3], 43 nM.
With `COc1ccc(-c2cncc(-c3cc4c5c(c3)CCN5C(=O)CC4)c2)cc1`, the inhibition at 0.5 µM in data set [1] turned out to be 95%. For the same compound, the IC50 in data set [2] was found to be 1.4 nM; in data set [3], 21 nM.
For `O=C1CCc2cc(-c3cncc(-c4ccc(F)c(F)c4)c3)cc3c2N1CC3`, in data set [1], the inhibition at 0.5 µM was determined as 89%. Also, in data set [4], the inhibition at 2 µM was less than 5%. Further, the IC50 in data set [2] came to 2.3 nM; in data set [3], 496 nM.
With `O=C1CCc2cc(-c3cncnc3)cc3c2N1CC3`, in data set [1], the inhibition at 0.5 µM worked out at 81%. For the same compound, the inhibition at 2 µM in data set [4] was determined as 5%. The results for the 50% inhibitory concentration (IC50) in data set [2] and in data set [3] were 56 nM and 28500 nM, respectively.
Turning to `O=C1CCc2cc(-c3cncc(-c4cccc(C(F)(F)F)c4)c3)cc3c2N1CC3`, in data set [1], the inhibition at 0.5 µM turned out to be 80%. The IC50 in data set [2] was determined as 33 nM; in data set [3], 4650 nM.
For `O=C1CCc2cc(-c3cncc(-c4ccc(F)cc4)c3)cc3c2N1CC3` the same measures were 96%, 0.9 nM and 40 nM.
For `CC(C)Oc1cncc(-c2cc3c4c(c2)CCN4C(=O)CC3)c1` the same measures were 96%, 2.2 nM and 103 nM.
For `O=C1CCc2cc(-c3cncc(-c4cccc(OC(F)(F)F)c4)c3)cc3c2N1CC3` the same measures were 92%, 16 nM and 2060 nM.
Turning to `CC1(C)CC(=O)N2CCc3cc(-c4cccnc4)cc1c32`, in data set [1], the inhibition at 0.5 µM was determined as 48%.
With `O=C1CCc2cc(-c3cncc(F)c3)cc3c2N1CC3`, the inhibition at 0.5 µM in data set [1] came out at 97%. For the same compound, the inhibition at 2 µM in data set [4] is less than 5%. Further, the results for the IC50 in data set [2] and in data set [3] were 4.4 nM and 1290 nM, respectively.
Take `O=C1CCc2cc(-c3cncc(-c4ccccc4)c3)cc3c2N1CC3`: in data set [5], the Ratio IC50 came to 45. The inhibition at 0.5 µM in data set [1] stood at 97%. Also, the IC50 in data set [2] turned out to be 1.3 nM; in data set [3], 58 nM.
With `O=C1CCc2cc(-c3cncc(-c4cc(F)ccc4F)c3)cc3c2N1CC3`, the inhibition at 0.5 µM in data set [1] amounted to 80%. For the same compound, the concentration for half-maximal inhibition (IC50) in data set [2] is 3.6 nM; in data set [3], 183 nM.
The corresponding values for `O=C1CCc2cc(-c3cncc(C(F)(F)F)c3)cc3c2N1CC3` are 96%, 5.9 nM and 141 nM.
With `O=C1CCc2cc(-c3cncc(-c4cccc(O)c4)c3)cc3c2N1CC3`, in data set [1], the inhibition at 0.5 µM was found to be 92%. Besides, the figures for the 50% inhibitory concentration (IC50) in data set [2] and in data set [3] were 1.2 nM and 44 nM, respectively.
As for `COc1cccc(-c2cncc(-c3cc4c5c(c3)CCN5C(=O)CC4)c2)c1`, the Ratio IC50 in data set [5] came to 299. For the same compound, the inhibition at 0.5 µM in data set [1] was 86%. For the same compound, the inhibition at 2 µM in data set [4] is less than 5%. The IC50 amounted to 4.6 nM in data set [2] and 1370 nM in data set [3].
With `COc1ccccc1-c1cncc(-c2cc3c4c(c2)CCN4C(=O)CC3)c1`, the inhibition at 0.5 µM in data set [1] was found to be 86%. Further, the values for the IC50 in data set [2] and in data set [3] were 2.4 nM and 128 nM, respectively.
For `O=C1CCc2cc(-c3cncc(-c4cc(F)cc(F)c4)c3)cc3c2N1CC3` the same measures were 81%, 18 nM and 1750 nM.
With `O=C1CCc2cc(-c3cncc(O)c3)cc3c2N1CC3`, the inhibition at 0.5 µM in data set [1] turned out to be 94%. Moreover, the concentration for half-maximal inhibition (IC50) in data set [2] stood at 4.3 nM; in data set [3] it was 2040 nM.
